Structures are written as SMILES.

The subject of data set [1] is Rattus norvegicus. Description: Antiinflammatory activity in Sprague-Dawley rat assessed as reduction of carrageenan-induced paw edema at 50 mg/kg, po administered 30 mins before carrageenan challenge measured after 1 hr by mercury displacement method relative to control. On the set-up: scale not given: the % may be the effect or the level left. It is filed as functional. In outline:
(§1)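 Rats (150–230 g; groups of six), paw edema induced with 1.0% carrageenan. Compounds given p.o. as suspensions in 2% sodium CMC 30 min before carrageenan, test compounds at 200 mg/kg and indomethacin standard at 50 mg/kg; 2% CMC served as control. Paw volume measured by mercury-displacement plethysmography. Mean ± SEM of six animals.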
A general note: Carrageenan injected into the paw causes an acute inflammation.

In data set [2] the test system is Rattus norvegicus. The experiment in a line: Gastrointestinal toxicity in Sprague-Dawley rat assessed as lengths of longest diameters of lesions at 20 mg/kg, po after 6 hrs. To be noted: in vivo. Also noted: dose 20 mg/kg, route oral. It is filed as organism-based. A digest of the protocol: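 SD rats of either sex (150–200 g), groups of six; dosed orally in 0.1% Tween 80, vehicle as control. Stomachs taken 6 h later, ligated and stored overnight in 2% v/v formol saline. Next day opened along greater curvature, washed in warm water and viewed under 3-fold magnifier. Longest lesion diameters summed per animal as total lesion score (mm); group mean ± SEM.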

For data set [3], the system named is Rattus norvegicus. Description: Antiinflammatory activity in Sprague-Dawley rat assessed as reduction of carrageenan-induced paw edema at 200 mg/kg, po administered 30 mins before carrageenan challenge measured after 1 hr by mercury displacement method relative to control. It is filed as functional. Also noted: scale not given: the % may be the effect or the level left. In outline: as §1

The subject of data set [4] is Mus musculus. The experiment in a line: Analgesic activity in albino mouse assessed as protection against acetic acid-induced writhing at 100 mg/kg, po administered 30 mins prior to acetic acid challenge measured after 15 mins. It counts as functional. A digest of the protocol:
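Albino mice of either sex, 20–25 g, groups of six. Dosed orally as suspension in 2% CMC 30 min before i.p. acetic acid (0.6% v/v in distilled water, 1 mL/kg); controls given 2% CMC alone, standard acetyl salicylic acid. Writhes per animal counted for 15 min; activity expressed as percentage protection. Mean ± SEM, n = 6.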
In general terms: Writhing tests count abdominal constrictions after an irritant is injected.

On to `COc1ccc2c(c1)c(CC(=O)O)c(C)n2C(=O)c1ccc(Cl)cc1` [INDOMETHACIN], for which the Activity in data set [1] amounted to 43.4%; in data set [2], 26 mm.

In the case of `CCCCNc1ccc2c(c1)nc(C)n2S(=O)(=O)c1ccccc1`, the Activity in data set [3] is reported as 7.9%.

Consider `CCCNc1ccc2c(c1)nc(C)n2S(=O)(=O)c1ccccc1`, for which the Activity in data set [3] is reported as 7.7%.

For `Cc1nc2cc(Nc3ccccc3N)ccc2n1S(=O)(=O)c1ccccc1`, the Activity worked out at 37% in data set [3], 55.3% in data set [4] and 14 mm in data set [2].

As to `Cc1nc2cc(NCc3ccc([N+](=O)[O-])cc3)ccc2n1S(=O)(=O)c1ccccc1`, in data set [3], the Activity is on record as 10.8%.

With `CNc1ccc2c(c1)nc(C)n2S(=O)(=O)c1ccccc1`, the Activity in data set [3] amounted to 6.7%.

For the molecule `Cc1nc2cc(Nc3ccccc3[N+](=O)[O-])ccc2n1S(=O)(=O)c1ccccc1`, in data set [3], the Activity was 10.2%.

Regarding `Cc1nc2cc(Nc3ccc([N+](=O)[O-])cc3)ccc2n1S(=O)(=O)c1ccccc1`, the Activity in data set [3] is reported as 10.6%.

`Cc1nc2cc(NCc3ccccc3Cl)ccc2n1S(=O)(=O)c1ccccc1`: the Activity in data set [3] is reported as 8.6%.

On to `Cc1nc2cc(Nc3ccc(N)cc3)ccc2n1S(=O)(=O)c1ccccc1`, for which the figures for the Activity in data set [3], in data set [4] and in data set [2] were 39.7%, 56.9% and 16 mm, respectively.

`Cc1nc2cc(NCc3ccc(Cl)cc3)ccc2n1S(=O)(=O)c1ccccc1`: in data set [3], the Activity is on record as 9.2%.

On to `CCNc1ccc2c(c1)nc(C)n2S(=O)(=O)c1ccccc1`, for which the Activity in data set [3] is 7.2%.

On to `Cc1nc2cc(NCc3ccc(N)cc3)ccc2n1S(=O)(=O)c1ccccc1`, for which the Activity came out at 33.7% in data set [3] and 15 mm in data set [2].

On to `CC(=O)Oc1ccccc1C(=O)O` [ASPIRIN], for which the Activity in data set [4] was 57.8%.

The record behind these values is ChEMBL document CHEMBL1165862, “Synthesis and pharmacological evaluation of novel 5-substituted-1-(phenylsulfonyl)-2-methylbenzimidazole derivatives as anti-inflammatory and analgesic agents” (Eur J Med Chem, 2010).
